Data published in publication PMC10693208 (Evolutionary Bioinformatics Online, 2023).
Values joined by “and” are separate entries in the source; they are usually repeats but may differ in a detail not shown here. Equal values may be shown once. Read-outs that look alike come from different tables or passages of the source.

Assays:
Casp3 = assay: RT-PCR, Casp3 level in HCT-116 cells; assay type: cell-based, human; conditions: HCT-116 treated with 23.3 µM, vs control cells = 1
How it was run: (§1)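 Total RNA extracted from HCT-116 cells after test compound exposure using a commercial extraction kit. Transcript levels were measured by RT-PCR with SYBR Green master mix. Expression was compared with untreated control cells, taken as 1, and reported as fold change.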

Bcl-2 = assay: RT-PCR, Bcl-2 level in HCT-116 cells; assay type: cell-based, human
H1975 cells = assay: MTT cytotoxicity, H1975; assay type: cell-based; conditions: Homo sapiens, NCI-H1975, read-out: H1975 IC50
EGFR^T790M = EGFR^T790M (Homo sapiens, UniProt P00533, T790M); assay: In vitro EGFR kinase inhibition; assay type: biochemical
Chain of EGFR^T790M (P00533 25-1210 T790M): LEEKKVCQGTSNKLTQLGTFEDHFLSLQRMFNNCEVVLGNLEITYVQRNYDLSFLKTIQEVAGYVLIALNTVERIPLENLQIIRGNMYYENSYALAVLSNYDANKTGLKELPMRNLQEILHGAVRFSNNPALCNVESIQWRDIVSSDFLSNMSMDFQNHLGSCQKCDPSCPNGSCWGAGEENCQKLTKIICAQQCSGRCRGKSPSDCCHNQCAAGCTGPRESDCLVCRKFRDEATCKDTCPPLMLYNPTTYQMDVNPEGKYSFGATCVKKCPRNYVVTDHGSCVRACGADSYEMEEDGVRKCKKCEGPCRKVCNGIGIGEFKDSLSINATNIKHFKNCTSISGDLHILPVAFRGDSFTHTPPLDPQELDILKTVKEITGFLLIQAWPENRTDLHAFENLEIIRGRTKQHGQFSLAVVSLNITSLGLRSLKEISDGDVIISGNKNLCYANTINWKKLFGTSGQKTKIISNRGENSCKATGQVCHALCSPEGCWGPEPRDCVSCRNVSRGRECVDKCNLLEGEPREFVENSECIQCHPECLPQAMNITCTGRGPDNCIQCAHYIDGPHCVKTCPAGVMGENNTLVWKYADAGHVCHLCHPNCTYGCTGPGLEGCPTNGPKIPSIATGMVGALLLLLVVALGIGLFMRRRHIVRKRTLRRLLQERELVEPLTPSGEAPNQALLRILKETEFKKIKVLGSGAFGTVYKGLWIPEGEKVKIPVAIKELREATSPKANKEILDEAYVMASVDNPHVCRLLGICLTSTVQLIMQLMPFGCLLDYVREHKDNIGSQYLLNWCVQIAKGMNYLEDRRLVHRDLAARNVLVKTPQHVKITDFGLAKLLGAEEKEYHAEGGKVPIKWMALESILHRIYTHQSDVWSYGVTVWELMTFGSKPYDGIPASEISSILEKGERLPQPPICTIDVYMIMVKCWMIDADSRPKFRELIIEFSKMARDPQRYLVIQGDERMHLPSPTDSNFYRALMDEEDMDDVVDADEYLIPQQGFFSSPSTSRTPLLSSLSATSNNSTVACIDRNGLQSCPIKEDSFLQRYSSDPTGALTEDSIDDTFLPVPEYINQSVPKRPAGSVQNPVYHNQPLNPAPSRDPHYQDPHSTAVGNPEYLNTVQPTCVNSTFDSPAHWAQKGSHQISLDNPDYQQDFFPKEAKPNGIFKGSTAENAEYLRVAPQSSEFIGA

HCT-116 cells [1] = assay: MTT cytotoxicity, HCT-116; assay type: cell-based, human
HCT-116 cells [2] = assay: Flow cytometric analysis of apoptosis; assay type: cell-based, human
EGFR^WT = EGFR^WT (Homo sapiens, UniProt P00533); assay: In vitro EGFR kinase inhibition; assay type: biochemical
Chain of EGFR^WT (P00533 25-1210): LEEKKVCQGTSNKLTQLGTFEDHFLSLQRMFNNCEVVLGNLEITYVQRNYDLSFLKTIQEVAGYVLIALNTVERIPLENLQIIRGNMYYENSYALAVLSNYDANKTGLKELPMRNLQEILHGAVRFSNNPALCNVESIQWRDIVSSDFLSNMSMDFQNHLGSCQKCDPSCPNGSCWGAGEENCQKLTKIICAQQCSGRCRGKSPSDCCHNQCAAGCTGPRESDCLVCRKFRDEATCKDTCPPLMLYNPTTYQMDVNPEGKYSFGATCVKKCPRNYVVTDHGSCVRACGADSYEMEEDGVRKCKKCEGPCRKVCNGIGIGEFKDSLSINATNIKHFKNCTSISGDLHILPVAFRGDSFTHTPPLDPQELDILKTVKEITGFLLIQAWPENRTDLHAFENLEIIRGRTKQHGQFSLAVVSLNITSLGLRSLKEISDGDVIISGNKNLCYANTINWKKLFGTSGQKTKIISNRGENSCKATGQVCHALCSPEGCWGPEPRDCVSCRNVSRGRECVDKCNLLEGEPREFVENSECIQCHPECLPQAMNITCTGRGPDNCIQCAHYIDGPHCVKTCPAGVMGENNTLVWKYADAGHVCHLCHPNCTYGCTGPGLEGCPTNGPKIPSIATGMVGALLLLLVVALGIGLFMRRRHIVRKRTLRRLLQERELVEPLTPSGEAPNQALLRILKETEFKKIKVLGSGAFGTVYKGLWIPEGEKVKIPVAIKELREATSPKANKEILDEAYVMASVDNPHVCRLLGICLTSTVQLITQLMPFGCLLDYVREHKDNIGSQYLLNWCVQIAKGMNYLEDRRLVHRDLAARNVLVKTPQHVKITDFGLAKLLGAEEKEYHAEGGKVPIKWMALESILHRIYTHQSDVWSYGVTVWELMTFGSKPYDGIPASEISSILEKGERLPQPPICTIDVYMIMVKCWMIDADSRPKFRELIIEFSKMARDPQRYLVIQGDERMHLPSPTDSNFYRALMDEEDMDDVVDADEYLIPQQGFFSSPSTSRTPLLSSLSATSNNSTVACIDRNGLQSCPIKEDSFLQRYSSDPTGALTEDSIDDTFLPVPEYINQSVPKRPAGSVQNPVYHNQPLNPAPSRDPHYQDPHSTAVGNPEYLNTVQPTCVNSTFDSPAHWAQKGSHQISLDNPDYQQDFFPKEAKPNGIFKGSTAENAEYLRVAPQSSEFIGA

Casp9 = assay: RT-PCR, Casp9 level in HCT-116 cells; assay type: cell-based, human; conditions: HCT-116 treated with 23.3 µM, vs control cells = 1
How it was run: as §1

BAX = assay: RT-PCR, BAX level in HCT-116 cells; assay type: cell-based, human; conditions: HCT-116 treated with 23.3 µM, vs control cells = 1
How it was run: as §1

[3] = Homo sapiens, HCT-116, read-out: HCT-116 IC50, MTT, erlotinib as reference
[4] = read-out: HCT-116 IC50, MTT, erlotinib as reference

SMILES | RT-PCR Fold change Casp3 (Casp3) | Bcl-2 reduction compared to the control (Bcl-2; HCT-116, reduction factor) [fold] | RT-PCR Fold change Bcl-2 (Bcl-2; HCT-116 treated with 23.3 µM, vs control cells = 1) | IC50 (H1975 cells) [µM] | IC50 (EGFR^T790M) [µM] | IC50 (HCT-116 cells [1]; [3]) [µM] | selectivity index (SI), HCT-116 (HCT-116 cells [1]; SI = IC50 normal cells (Vero) / IC50 cancer cells) | IC50 (HCT-116 cells [1]; [4]) [µM] | increase of the total percentage of apoptotic cells vs control (HCT-116 cells [2]; HCT-116) [folds] | Apoptosis, Early (HCT-116 cells [2]; HCT-116, 72 h, Annexin V/PI) [%] | Apoptosis, Late (HCT-116 cells [2]; HCT-116, 72 h, Annexin V/PI) [%] | Necrosis (HCT-116 cells [2]; HCT-116, 72 h, Annexin V/PI) [%] | IC50 (EGFR^WT) [µM] | RT-PCR Fold change Casp9 (Casp9) | RT-PCR Fold change BAX (BAX)
Cn1cnc2c1c(=O)n(CC(=O)Nc1c(Cl)cccc1Cl)c(=O)n2C [Compound T-1-DOCA, N-(2,6-Dichlorophenyl)-2-(3,7-dimethyl-2,6-dioxo-2,3,6,7-tetrahydro-1H-purin-1-yl)acetamide] | 3.8 and 3.829 | 2 | 0.521 | 14.1 | 0.269 | 23.4 | 4.1 | 23.3 | ~10 | 8.55 | 18.07 | 3.09 | 0.0569 | 2.2 and 2.238 | 5.522
C#Cc1cccc(Nc2ncnc3cc(OCCOC)c(OCCOC)cc23)c1 [Erlotinib, reference compound] |  |  |  |  |  | 17.8 |  | 17.9 |  |  |  |  |  |  | 
